# In the library only some 2.8% were active in any assay of this set; here they are far more common.
# PAFAH1B3 FP inh: inhibitors of human PAFAH1B3 | Q15102 | recombinant PAFAH1B3, FP-rhodamine probe, fluorescence polarization | inhibition, % at 3.39 µM | 340,000 compounds, 0.28% hits | AID 492972;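 active means inhibition above the screen-wide average of all tested compounds plus 3 SD, cut at about 25% in these data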;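 further: 0% = enzyme with DMSO only and 100% = wells lacking PAFAH1B3 protein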
# PAFAH2 inh: PAFAH2 (human) inhibition | recombinant PAFAH2, FP-rhodamine activity probe, fluorescence polarization | 340,000 compounds, 0.99% hits | inhibition, % at 3.39 µM;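 active means inhibition above the mean over all tested compounds plus 3 SD, cut at about 30% in these data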;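 further: inhibitors block probe labeling of enzyme so polarization drops; 0% = enzyme with DMSO and 100% = wells lacking PAFAH2 protein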
# HTRA1 inh: HTRA1 (human) protease inhibition; Q92743; recombinant HTRA1, FP-rhodamine activity-based probe, fluorescence polarization; inhibition, % at 5.96 µM; 340,000 compounds, 0.5% hits; AID 504803; in the data active means inhibition above about 36%;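 further: 0% = enzyme with DMSO and 100% = wells lacking enzyme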
# mABHD4 FP: inhibits mouse alpha/beta hydrolase domain 4; Q8VD66; purified mABHD4, FP-Rh probe fluorescence polarization; inhibition, % at 8.92 µM; 370,000 compounds, 0.54% hits; AID 720543;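 active means inhibition exceeding the mean over every tested compound plus 3 SD, cut at about 30% in these data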;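 further: 0% = plate median of compound wells and 100% = S159A mutant with DMSO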
#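 Material: mouse ABHD4 enzyme, wild type; Benchmarks: S159A mutant high control, sample median low control; Buffer or medium: HEPES pH 7.0, NaCl, Pluronic buffer; Signal: fluorescence polarization; Read-out: percent inhibition of probe binding, normalized to plate controls; Timing: pre-incubation 45 min, probe exposure 60 min, at 25 °C; Dosing: 8.92 µM, single dose.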
# pPAFAH inh: inhibitors of human plasma PAF acetylhydrolase (pPAFAH). 330,000 compounds, 1.5% hits. recombinant pPAFAH, FP-rhodamine probe fluorescence polarization. inhibition, % at 3.39 µM. AID 463082. Q13093;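 active means inhibition above the mean inhibition across the screen plus 3 SD, cut at about 25% in these data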;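 further: inhibitors block binding of the rhodamine activity-based probe so polarization drops; 0% = enzyme with DMSO and 100% = wells lacking pPAFAH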
# Target sequence (Q13093 whole entry, looked up): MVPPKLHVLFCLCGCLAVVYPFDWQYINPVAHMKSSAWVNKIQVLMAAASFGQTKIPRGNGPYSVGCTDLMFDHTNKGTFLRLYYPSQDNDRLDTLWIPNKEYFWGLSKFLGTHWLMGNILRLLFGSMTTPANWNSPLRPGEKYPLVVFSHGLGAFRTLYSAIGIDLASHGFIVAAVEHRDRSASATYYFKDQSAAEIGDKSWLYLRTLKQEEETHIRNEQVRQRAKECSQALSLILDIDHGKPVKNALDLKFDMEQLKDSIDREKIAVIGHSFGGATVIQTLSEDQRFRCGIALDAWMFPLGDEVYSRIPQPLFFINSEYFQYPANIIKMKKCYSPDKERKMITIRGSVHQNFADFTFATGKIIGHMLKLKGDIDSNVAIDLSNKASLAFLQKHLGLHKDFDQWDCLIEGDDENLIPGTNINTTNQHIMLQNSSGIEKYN
# PAFAH1B2 inh: blocks human PAF acetylhydrolase 1b catalytic subunit 2; P68402; recombinant PAFAH1B2, FP-rhodamine activity probe, fluorescence polarization; inhibition, % at 3.39 µM; 340,000 compounds, 1.2% hits; AID 492953;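 active means inhibition above the mean of all tested compounds plus 3 SD, cut at about 24% in these data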;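 further: 0% = enzyme with DMSO and 100% = wells lacking PAFAH1B2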
# * = called active by the depositor; / = not tested or not shown.
SMILES,PAFAH1B3 FP inh,PAFAH2 inh,HTRA1 inh,mABHD4 FP,pPAFAH inh,PAFAH1B2 inh
CC(=O)OCC(=O)Nc1ccc(N=Nc2ccccc2)cc1,3,5,11,1,1,-3
Cc1ccc(NC(=O)c2cc(N3C(=O)C4CC=CCC4C3=O)ccc2N2CCOCC2)cc1Cl (configuration not stated),12,3,-3,/,26*,-3
COc1cc2c(cc1OC)[N+]([O-])=C(c1ccccc1)C2=O,/,/,/,7,/,/
CC(C)c1ccc(N2C(=O)/C(=C/N(C)C)SC2=S)cc1,12,11,6,-134,29*,15
CC(=O)c1ccc(OC(C)C)c(CSc2nc(O)cc(=O)[nH]2)c1,-4,7,-6,2,28*,4
O=C(CCSCc1cccc(Cl)c1)NCCc1ccc(Cl)cc1,0,1,-25,-12,4,28*
C[C@H]1[C@@H](OC(=O)NC2CCC2)CC[C@@]23CCCN2C(=O)CCC[C@@H]13,/,/,/,1,/,/
COC(=O)C1CN(Cc2ccc(C)cc2)CCS(=O)(=O)N1Cc1cn(Cc2ccc(C)cc2)nn1 (configuration not stated),/,/,/,-3,/,/
Cc1ccc(C)c(SCC(=O)OCC(=O)c2ccco2)c1,6,15,-1,7,28*,1
COc1ccc2[nH]c3c(c2c1)CCN[C@]31C(=O)N(C)c2ccccc21,/,/,/,3,/,/
Cc1n[nH]c(C)c1S(=O)(=O)NCCc1c[nH]c2ccccc12,/,/,/,0,/,/
COc1ccc(C(=O)O)cc1S(=O)(=O)Nc1ccc(Oc2ccccc2)cc1,6,0,6,2,27*,8
Cn1nc(C(=O)NCCc2ccc(Cl)cc2)c2c1-c1ccccc1S(=O)(=O)C2,0,1,-4,-1,6,35*
Cc1ccc(S(=O)(=O)N(CC(=O)Nc2ccccc2C(=O)O)c2ccccc2C)cc1,16,2,-9,7,-3,3
CCCNC(=O)C1CC(=O)N(c2ccc(OCc3ccc(Cl)cc3)cc2)C1 (configuration not stated),0,-3,0,-1,9,30*
COC(=O)c1cc(C)nc2c1C(=O)C(=O)C=C2N1CCOCC1,73*,56*,30,11,6,28*
CC(C)Cc1ccc(C(C)NC(=O)Cc2ccc(S(=O)(=O)N3CCOCC3)s2)cc1 (configuration not stated),1,0,-13,-10,30*,4
Cc1ccc([N+](=O)[O-])c(-c2n[nH]c(=S)n2-c2cccc(Cl)c2)c1,10,5,6,-1,3,31*
Nc1nonc1N/N=C\c1ccccc1,9,-5,-1,6,4,4
CN(Cc1ccccc1)C(=O)OCc1cn(Cc2c(F)cccc2F)nn1,/,/,/,0,/,/
CCCCOc1ccc(C(=O)NC2CCCCN(Cc3cccc(Cl)c3)C2=O)cc1 (configuration not stated),/,/,/,-7,/,/
Cc1cc(NC(=S)N(Cc2ccc(Br)cc2)Cc2ccc(C(=O)O)cc2)ccc1Cl,5,2,19,-29,4,32*
CC(C)(C)c1ccc(OCC(=O)NNC(=S)NC(=O)c2ccccc2[N+](=O)[O-])c(Br)c1,6,12,-6,1,29*,39*
Cn1nnnc1Sc1ncnc2scc(-c3ccc(F)cc3)c12,1,-15,-21,2,29*,-7
CNCC(O)c1ccc(OC(=O)C(C)(C)C)c(OC(=O)C(C)(C)C)c1 (configuration not stated),1,0,3,5,3,27*
CC(C)(C)[C@@H]1COC(=O)[C@H](Cc2ccc(F)cc2)C/C=C\C[C@@H](CC(=O)NCCO)C(=O)N1,4,0,5,2,2,32*
COc1ccc2oc(C(=O)OCC(=O)N3CCCCC3)c(C)c2c1,-2,0,-7,-3,1,-1
Cn1cccc1/C=N/NC(=O)c1ccccn1,4,2,4,2,4,4
NC1=[N+](Cc2ccccc2)C(Cc2ccccc2)C2C(=C3CCCCC3n3c(=O)n(-c4ccccc4)c(=O)n32)N1 (configuration not stated),/,/,/,22,/,/

# Source: PubChem BioAssay (The Scripps Research Institute Molecular Screening Center)
